Results as given in ChEMBL document CHEMBL1128748, “Novel acridine-triazenes as prototype combilexins: synthesis, DNA binding, and biological activity” (J Med Chem, 1995).
pIC50: −log10 of the molar value.

How the values were obtained:
[1] = system: Calf thymus DNA; assay: Inhibitory concentration against ethidium in DNA-binding assay; assay type: nucleic-acid assay; conditions: Bos taurus
How it was run: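 Ethidium displacement from CT-DNA at pH 5.0 (9.3 mM NaCl, 2 mM NaOAc, 0.1 mM EDTA), with 1.26 μM ethidium bromide and 1 μM CT-DNA, 20 °C. Drug added serially from about 5 mM DMSO stock. Excitation 546 nm, emission 595 nm. CC50 is the concentration halving bound-ethidium fluorescence, mean of three.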

[2] = system: Calf thymus DNA; assay: Change in DNA-melting (deltaTm) with calf thymus DNA at pH 7.0; assay type: functional; conditions: Bos taurus
How it was run: (§1)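 Thermal denaturation in stoppered quartz cuvettes. DNA in 10 mM sodium phosphate, 1 mM EDTA, at pH 6.00 (CT-DNA, poly(dA-dT), poly(dG-dC)) or pH 7.00 (CT-DNA only). Working DNA 100 μM; ligand added in DMSO to 20 μM final (drug:DNA 1:5). DMSO up to 6.25% v/v, with linear correction. Heated at 1 °C/min and followed by A260. ΔTm is ligand minus drug-free control, mean of three.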

[3] = system: Calf thymus DNA; assay: Change in DNA-melting (deltaTm) with calf thymus DNA at […]; assay type: functional; conditions: Bos taurus; how it was run: as §1
[4] = system: Nucleic Acid; assay: Inhibitory concentration against ethidium in DNA-binding assay with [poly(dA-dT)]2 (synthetic oligonucleotide); assay type: nucleic-acid assay
How it was run: (§2)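 Quenching of DNA-bound ethidium at pH 5.0 (9.3 mM NaCl, 2 mM NaOAc, 0.1 mM EDTA, ionic strength 0.01 M). Synthetic DNA 20 μM with 2 μM ethidium bromide, 20 °C. Drug added serially from about 5 mM DMSO stock. Excitation 546 nm, emission 595 nm. Q is the drug concentration giving 50% fluorescence loss, mean of three.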

[5] = system: Nucleic Acid; assay: Induced change in DNA-melting (deltaTm) with [poly(dG-dC)]2 at […]; assay type: functional; how it was run: as §1
[6] = system: A2780; assay: Concentration required to inhibit the cell growth by 50 % after 96 hr […].; assay type: functional, cell-based; conditions: Homo sapiens, A2780, 96 h
How it was run: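 A2780 cells in DMEM with 10% FCS, glutamine, insulin and hydrocortisone, plated at (0.1–5) × 10³ per well and attached overnight. DMSO stocks (≤0.5% v/v) were diluted in pH 7.0 buffer. Continuous drug exposure for 96 h. TCA fixation, sulforhodamine B staining, Tris solubilization, absorbance at 540 nm. IC50 taken against solvent-treated drug-free controls.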

[7] = system: Nucleic Acid; assay: Inhibitory concentration against DNA-bound ethidium for cytotoxicity; assay type: functional
[8] = system: L1210; assay: Concentration required to inhibit the cell growth by 50 % after 48 hr in L1210 leukemic cells.; assay type: functional, cell-based; conditions: Mus musculus, L1210, 48 h
How it was run: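 Mouse L1210 leukemia cells at 5 × 10³ cells/mL. Exposed to drug for 48 h at 37 °C; stocks held ≤0.5% v/v DMSO. Surviving cells were counted with a Coulter counter against drug-free controls to give IC50. Run in duplicate.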

[9] = system: Nucleic Acid; assay: Inhibitory concentration against ethidium in DNA-binding assay with [poly(dG-dC)]2 (synthetic oligonucleotide); assay type: nucleic-acid assay; how it was run: as §2
[10] = system: Nucleic Acid; assay: Induced change in DNA-melting (deltaTm) with [poly(dA-dT)]2 at […]; assay type: functional; how it was run: as §1
[11] = system: Calf thymus DNA; assay: Induced change in DNA-biphasic melting (deltaTm) with calf thymus DNA at […]; assay type: functional; conditions: Bos taurus; how it was run: as §1
[12] = system: Calf thymus DNA; assay: (§3) Induced change in DNA-melting (deltaTm) with calf thymus DNA at pH 7.0; assay type: nucleic-acid assay; conditions: Bos taurus; how it was run: as §1
[13] = system: Nucleic Acid; assay: Induced change in DNA-melting (deltaTm) with [poly(dA-dT)]2 at pH 65.0; assay type: functional; how it was run: as §1
[14] = system: Calf thymus DNA; assay: Induced change in DNA-melting (deltaTm) with calf thymus DNA at […]; assay type: functional; conditions: Bos taurus; how it was run: as §1
[15] = system: L1210; assay: Inhibitory concentration against L1210 leukemic cell proliferation over 24 hr; conditions: Mus musculus, L1210, 24 h
[16] = system: Calf thymus DNA; assay: as §3; assay type: functional; conditions: Bos taurus; how it was run: as §1
[17] = system: Calf thymus DNA; assay: Induced change in DNA-biphasic melting (deltaTm) with calf thymus DNA at pH 7.0; assay type: functional; conditions: Bos taurus; how it was run: as §1

| Structure (SMILES) | Q [1] [µM] | Tm shift [2] [°C] | Tm shift [3] [°C] | Q [4] [µM] | Tm shift [5] [°C] | pIC50 [6] | CC50 [7] [µM] | pIC50 [8] | Q [9] [µM] | Tm shift [10] [°C] | Tm shift [11] [°C] | Tm shift [12] [°C] | Tm shift degreeC [13] [°C] | Tm shift [14] [°C] | pIC50 [15] | Tm shift [16] [°C] | Tm shift [17] [°C] |
| --- | --- | --- | --- | --- | --- | --- | --- | --- | --- | --- | --- | --- | --- | --- | --- | --- | --- |
| Cc1nc(-c2c3ccccc3nc3ccccc23)sc1CCOC(=O)c1ccc(N/N=N/c2ccc(C(=O)OCCN3CCCC3)cc2)cc1 | 26 | 1.4 | 2.9 | 15 | 0.3 | 5.46 | 2.8 | 5.47 | 45 | 1.5 |  |  |  |  |  |  |  |
| Cc1nc(-c2c3ccccc3nc3ccccc23)sc1CCOC(=O)c1ccc(N)cc1 | 20 | 0.4 | 1.1 | 24 |  | < 4.00 | 230 |  | 17 | 0.8 |  |  |  |  |  |  |  |
| Nc1ccc2c(-c3ccccc3)c3ccc(N)cc3nc2c1 | 19 | 6.9 | 11.7 | 22 | 3.3 | 5.92 |  | 5.70 | 16 | 20.3 |  |  |  |  |  |  |  |
| N=C(N)c1ccc(/N=N/Nc2ccc(C(=N)N)cc2)cc1 [DIMINAZENE] | 9 | 7.9 | 9.3 | 5 |  |  | 4.4 | 4.49 | 19 |  |  |  |  |  |  |  |  |
| Cc1nc(-c2c3ccccc3nc3ccccc23)sc1CCOC(=O)c1ccc(/N=N/Nc2cccc(C(=O)OCCN(C)C)c2)cc1 | 17 |  |  | 14 | < 0.2 | 5.42 | 1.2 | 5.52 | 34 | 1.6 | 2.1 |  |  |  |  |  |  |
| Cc1nc(-c2c3ccccc3nc3ccccc23)sc1CCO | 21 | < 0.2 | 1 | 22 | < 0.2 | < 4.00 | 190 |  | 19 | 0.7 |  |  |  |  |  |  |  |
| Nc1ccc2c(=O)c3ccc(N)cc3[nH]c2c1 |  |  |  |  |  | < 4.00 |  | 4.17 |  |  |  |  |  |  |  |  |  |
| O=C(OCCN1CCCCC1)c1ccc(/N=N/Nc2ccc(C(=O)OCCN3CCCCC3)cc2)cc1 | 13 |  | 14.5 | 11 |  |  | 5.7 | < 4.00 | 14 |  |  | 7.7 |  |  |  |  |  |
| CC(=O)c1ccc(N/N=N/c2ccc(C(=O)OCCc3sc(-c4c5ccccc5nc5ccccc45)nc3C)cc2)cc1 | 25 |  |  | 19 |  | < 4.00 | 123 | 4.00 | 33 |  |  |  |  |  |  |  |  |
| c1ccc(-c2c3ccccc3nc3ccccc23)cc1 | 22 | 0.4 | 1.3 | 23 | 0.4 | < 4.00 | 175 | 4.10 | 18 |  |  |  | 0.6 |  |  |  |  |
| Nc1ccc2cc3ccc(N)cc3nc2c1 [PROFLAVINE] | 20 | 11.5 |  | 24 | 7 | 6.33 |  | 5.57 | 14 | 24.4 |  |  |  | 16.4 |  |  |  |
| Cc1nc(-c2c3ccccc3nc3ccccc23)sc1CCOC(=O)c1ccc(N/N=N/c2ccc(C(=N)N)cc2)cc1 | 18 |  |  | 12 |  | 4.80 | 2.9 | 4.18 | 31 | 2.4 |  |  |  |  |  |  |  |
| COc1cc(NS(C)(=O)=O)ccc1Nc1c2ccccc2nc2ccccc12 [AMSACRINE] | 3.8 | 1 |  | 25 |  | 7.00 | 8.9 |  | 4.5 | 4 |  |  |  |  | 7.30 |  |  |
| Cc1nc(-c2c3ccccc3nc3ccccc23)sc1CCOC(=O)c1ccc(N/N=N/c2ccc(C(=O)OCCN3CCCCC3)cc2)cc1 | 27 |  | 2.4 | 14 | 0.2 | 5.41 | 3.2 | 5.21 | 52 | 1.9 |  | 1.5 |  |  |  |  |  |
| Cc1nc(-c2c3ccccc3nc3ccccc23)sc1CCOC(=O)c1ccc(N/N=N/c2ccc(C(N)=O)cc2)cc1 | 26 |  |  | 21 |  | 5.28 | 96 | 4.55 | 36 |  |  |  |  |  |  |  |  |
| c1ccc2nc3ccccc3cc2c1 [ACRIDINE] | 24 | 0.7 | 1.7 | 26 | 0.8 | < 4.00 | 142 | 4.35 | 22 | 0.7 |  |  |  |  |  |  |  |
| Cc1nc(-c2c3ccccc3nc3ccccc23)sc1CCOC(=O)c1ccc(N/N=N/c2ccc(C(=O)OCCN3CCOCC3)cc2)cc1 | 28 |  |  | 17 |  | 5.59 | 6.1 | 4.49 | 39 | 0.9 | 2.4 |  |  |  |  |  |  |
| O=C(OCCN1CCOCC1)c1ccc(/N=N/Nc2ccc(C(=O)OCCN3CCOCC3)cc2)cc1 | 15 |  | 3.6 | 14 |  |  | 6.8 | < 4.00 | 17 |  |  |  |  |  |  | 1.4 |  |
| Cc1nc(-c2c3ccccc3nc3ccccc23)sc1CCOC(=O)c1ccc(/N=N/Nc2ccc(C(=O)OCCN(C)C)cc2)cc1 | 35 |  |  | 16 | < 0.2 | 5.51 | 3.6 | 5.49 | 66 | 1.7 | 3 |  |  |  |  |  | 1.8 |
